Data: ChEMBL document CHEMBL4725436, “Gibberellin JRA-003: A Selective Inhibitor of Nuclear Translocation of IKKα” (ACS Med Chem Lett, 2020)
Active and inactive are the calls of the source. The rule behind the calls is not given here.

What was measured:
[1] = target: T1, Inhibitor of nuclear factor kappa-B kinase subunit alpha (Homo sapiens) (UniProt O15111); test: Irreversible covalent binding affinity to IKKalpha in human HeLa cells at 10 uM preincubated with IL-1 beta for 3 hrs followed by incubation with compound for 2 hrs measured following rigorous washing by pull down based western blotting analysis; type: cell-based
T1 sequence (whole entry): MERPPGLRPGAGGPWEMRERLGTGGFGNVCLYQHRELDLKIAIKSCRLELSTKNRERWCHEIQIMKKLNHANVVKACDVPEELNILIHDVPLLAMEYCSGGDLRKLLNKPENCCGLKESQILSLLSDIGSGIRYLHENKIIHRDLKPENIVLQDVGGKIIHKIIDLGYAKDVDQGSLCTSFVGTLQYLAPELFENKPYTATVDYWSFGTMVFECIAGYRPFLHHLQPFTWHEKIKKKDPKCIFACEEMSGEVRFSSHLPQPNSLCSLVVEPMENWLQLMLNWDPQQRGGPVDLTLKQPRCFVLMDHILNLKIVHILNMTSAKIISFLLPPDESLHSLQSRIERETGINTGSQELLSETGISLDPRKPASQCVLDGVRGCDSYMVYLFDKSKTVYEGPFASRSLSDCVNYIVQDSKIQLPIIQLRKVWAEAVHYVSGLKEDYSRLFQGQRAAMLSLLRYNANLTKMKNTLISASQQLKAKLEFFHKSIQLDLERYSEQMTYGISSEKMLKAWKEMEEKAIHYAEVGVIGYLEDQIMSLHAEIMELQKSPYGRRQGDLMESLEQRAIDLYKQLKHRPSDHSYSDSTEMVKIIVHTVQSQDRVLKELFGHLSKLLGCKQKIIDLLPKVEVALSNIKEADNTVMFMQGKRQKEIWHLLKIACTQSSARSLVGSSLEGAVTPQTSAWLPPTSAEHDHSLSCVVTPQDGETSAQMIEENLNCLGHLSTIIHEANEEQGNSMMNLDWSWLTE
Summary of the method: (§1)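 Alkyne-tagged probe pull-down in IL-1β-stimulated HeLa cells. Protein captured by the probe was analysed by Western blotting.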

[2] = target: T1, Inhibitor of nuclear factor kappa-B kinase subunit alpha (Homo sapiens); test: Binding affinity to IKKalpha in human HeLa cells at 10 uM preincubated with IL-1 beta for 3 hrs followed by incubation with compound for 2 hrs by pull down based western blotting analysis; type: cell-based; summary of the method: as §1
Transcription factor p65 = Transcription factor p65 (Homo sapiens, UniProt Q04206); test: Binding affinity to NF-kappaB RelA (unknown origin) by SPR analysis
Chain of Transcription factor p65 (Q04206 whole entry): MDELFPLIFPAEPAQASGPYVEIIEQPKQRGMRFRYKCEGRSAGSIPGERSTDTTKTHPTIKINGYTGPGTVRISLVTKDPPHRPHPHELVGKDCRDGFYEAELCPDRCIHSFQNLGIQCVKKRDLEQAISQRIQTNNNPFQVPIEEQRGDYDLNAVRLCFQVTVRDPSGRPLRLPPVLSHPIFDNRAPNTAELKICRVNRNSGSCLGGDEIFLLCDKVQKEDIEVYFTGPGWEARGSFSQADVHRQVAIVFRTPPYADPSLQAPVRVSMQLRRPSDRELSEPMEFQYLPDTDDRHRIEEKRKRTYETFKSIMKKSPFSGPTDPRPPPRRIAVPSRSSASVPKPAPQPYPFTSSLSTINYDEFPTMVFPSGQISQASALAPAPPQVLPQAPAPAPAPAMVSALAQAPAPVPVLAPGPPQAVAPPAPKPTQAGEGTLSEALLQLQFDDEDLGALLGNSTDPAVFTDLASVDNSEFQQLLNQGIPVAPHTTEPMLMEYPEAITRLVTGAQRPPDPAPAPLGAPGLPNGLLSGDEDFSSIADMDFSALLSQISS

SUD4 = test: Cytotoxicity against human SU-DHL-4 cells assessed as reduction in cell viability measured after 24 hrs by CellTiter-Glo luminescent assay; type: functional, cell-based; settings: SU-DHL-4, 24 h
Summary of the method: (§2)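 High-throughput viability screen of test agents across a panel of 22 cancerous and noncancerous human cell lines. Viability was read by CellTiter-Glo luminescence.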

[3] = Cytotoxicity against human Hs578Bst cells assessed as reduction in cell viability measured after 24 hrs by CellTiter-Glo luminescent assay; type: cell-based; summary of the method: as §2
[4] = Inhibition of IKKalpha/IKKbeta in human HEK293T cells transfected with firefly luciferase gene assessed as inhibition of TNF-alpha-stimulated NF-kappaB signalling preincubated for 1 hr followed by TNF alpha stimulation measured after 3 hrs by luciferase reporter gene assay; type: cell-based; settings: HEK-293T
Summary of the method: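 Commercial NF-κB-driven luciferase reporter assay in HEK 293T cells stimulated with TNFα. EC50 was derived from the luminescence readout.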

Hs-578T = test: Cytotoxicity against human Hs-578T cells assessed as reduction in cell viability measured after 24 hrs by CellTiter-Glo luminescent assay; type: functional, cell-based; summary of the method: as §2
RCK8 = test: Cytotoxicity against human RC-K8 cells assessed as reduction in cell viability measured after 24 hrs by CellTiter-Glo luminescent assay; type: functional, cell-based; settings: RCK8, 24 h; summary of the method: as §2
NCI-H446 = test: Cytotoxicity against human NCI-H446 cells assessed as reduction in cell viability measured after 24 hrs by CellTiter-Glo luminescent assay; type: functional, cell-based; settings: NCI-H446, 24 h; summary of the method: as §2
[5] = target: T2, Nuclear factor NF-kappa-B p105 subunit (Homo sapiens, UniProt P19838); test: Binding affinity to NF-kappaB p50 (unknown origin) by SPR analysis
T2 sequence (P19838 whole entry): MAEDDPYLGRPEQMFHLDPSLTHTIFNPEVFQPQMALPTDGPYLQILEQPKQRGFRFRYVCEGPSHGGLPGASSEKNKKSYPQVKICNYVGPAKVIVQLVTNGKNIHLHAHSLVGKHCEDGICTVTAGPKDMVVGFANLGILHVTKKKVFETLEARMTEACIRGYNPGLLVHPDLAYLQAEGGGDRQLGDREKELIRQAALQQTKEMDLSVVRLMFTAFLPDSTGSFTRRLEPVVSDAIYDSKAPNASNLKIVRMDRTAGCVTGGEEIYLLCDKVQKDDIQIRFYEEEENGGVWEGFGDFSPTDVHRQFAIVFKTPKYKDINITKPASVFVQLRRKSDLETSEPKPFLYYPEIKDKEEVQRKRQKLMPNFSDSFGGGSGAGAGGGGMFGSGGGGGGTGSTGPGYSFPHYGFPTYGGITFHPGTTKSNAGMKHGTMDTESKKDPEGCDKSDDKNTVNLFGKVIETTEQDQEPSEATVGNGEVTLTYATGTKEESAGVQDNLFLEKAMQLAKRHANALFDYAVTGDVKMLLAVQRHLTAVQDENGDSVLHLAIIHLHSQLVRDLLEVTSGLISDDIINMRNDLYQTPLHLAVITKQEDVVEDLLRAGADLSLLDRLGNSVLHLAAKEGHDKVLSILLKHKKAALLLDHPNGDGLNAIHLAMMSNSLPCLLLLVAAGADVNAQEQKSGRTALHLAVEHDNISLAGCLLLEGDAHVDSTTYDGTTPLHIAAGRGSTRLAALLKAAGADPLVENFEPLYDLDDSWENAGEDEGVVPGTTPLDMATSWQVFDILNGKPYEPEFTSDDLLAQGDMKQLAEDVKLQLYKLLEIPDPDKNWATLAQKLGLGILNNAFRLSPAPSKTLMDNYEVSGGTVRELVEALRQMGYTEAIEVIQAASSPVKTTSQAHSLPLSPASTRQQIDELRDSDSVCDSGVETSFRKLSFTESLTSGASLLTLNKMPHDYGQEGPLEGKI

CA46 = test: Cytotoxicity against human CA46 cells assessed as reduction in cell viability measured after 24 hrs by CellTiter-Glo luminescent assay; type: functional, cell-based; settings: CA46, 24 h; summary of the method: as §2
[6] = Cytotoxicity against human Hs888Lu cells assessed as reduction in cell viability measured after 24 hrs by CellTiter-Glo luminescent assay; type: cell-based; summary of the method: as §2
HCC1599 = test: Cytotoxicity against human HCC1599 cells assessed as reduction in cell viability measured after 24 hrs by CellTiter-Glo luminescent assay; type: functional, cell-based; settings: HCC1599, 24 h; summary of the method: as §2
HEK-293T = test: Cytotoxicity against human HEK293T cells assessed as reduction in cell viability measured after 24 hrs by CellTiter-Glo luminescent assay; type: cell-based; summary of the method: as §2
PSN1 = test: Cytotoxicity against human PSN1 cells assessed as reduction in cell viability measured after 24 hrs by CellTiter-Glo luminescent assay; type: functional, cell-based; settings: PSN1, 24 h; summary of the method: as §2
[7] = Cytotoxicity against human Hs895T cells assessed as reduction in cell viability measured after 24 hrs by CellTiter-Glo luminescent assay; type: functional, cell-based; summary of the method: as §2
[8] = Cytotoxicity against human Hs895SK cells assessed as reduction in cell viability measured after 24 hrs by CellTiter-Glo luminescent assay; type: cell-based; settings: Hs 895.Sk; summary of the method: as §2
[9] = target: T1, Inhibitor of nuclear factor kappa-B kinase subunit alpha (Homo sapiens); test: Binding affinity to IKKalpha in human HeLa cells at 50 uM preincubated with IL-1 beta for 3 hrs followed by incubation with compound for 2 hrs by pull down based western blotting analysis; type: cell-based; summary of the method: as §1
[10] = target: T1, Inhibitor of nuclear factor kappa-B kinase subunit alpha (Homo sapiens); test: Inhibition of JRA-031 binding to IKKalpha in TNF-alpha-stimulated human HEK293T cells at 1 uM pretreated with compound for 1 hr followed by labeling with JRA-031 for 1 hr followed by stimulation with TNF-alpha for 1 hr by pull down based mass spectrometry; type: cell-based; settings: HEK-293T
[11] = target: T3, Inhibitor of nuclear factor kappa-B kinase subunit beta (Homo sapiens) (UniProt O14920); test: Inhibition of JRA-031 binding to IKKbeta in TNF-alpha-stimulated human HEK293T cells at 1 uM pretreated with compound for 1 hr followed by labeling with JRA-031 for 1 hr followed by stimulation with TNF-alpha for 1 hr by pull down based mass spectrometry; type: cell-based; settings: HEK-293T
T3 sequence (whole entry): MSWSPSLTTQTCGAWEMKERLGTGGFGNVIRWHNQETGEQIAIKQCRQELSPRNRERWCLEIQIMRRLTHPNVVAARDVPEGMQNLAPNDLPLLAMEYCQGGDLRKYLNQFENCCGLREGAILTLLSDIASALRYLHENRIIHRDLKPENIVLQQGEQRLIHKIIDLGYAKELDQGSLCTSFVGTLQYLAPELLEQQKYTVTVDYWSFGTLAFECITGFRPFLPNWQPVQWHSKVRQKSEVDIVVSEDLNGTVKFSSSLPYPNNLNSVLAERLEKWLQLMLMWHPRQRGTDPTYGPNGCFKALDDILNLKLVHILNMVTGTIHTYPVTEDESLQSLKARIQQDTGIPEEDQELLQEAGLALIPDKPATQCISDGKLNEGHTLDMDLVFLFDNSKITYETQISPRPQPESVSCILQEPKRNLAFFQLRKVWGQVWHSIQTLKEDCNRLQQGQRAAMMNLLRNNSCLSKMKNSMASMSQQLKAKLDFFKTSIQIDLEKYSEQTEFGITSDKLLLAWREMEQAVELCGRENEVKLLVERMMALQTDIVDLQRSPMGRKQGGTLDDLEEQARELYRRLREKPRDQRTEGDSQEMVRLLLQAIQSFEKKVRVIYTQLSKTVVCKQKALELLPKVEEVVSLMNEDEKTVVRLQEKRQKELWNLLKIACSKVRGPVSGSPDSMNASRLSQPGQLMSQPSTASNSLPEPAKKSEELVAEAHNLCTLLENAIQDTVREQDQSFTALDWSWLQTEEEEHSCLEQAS

[12] = Toxicity in po dosed rat; type: organism-based; settings: in vivo

SMILES | EC50 [4] [µM] | IC50 (SUD4) [µM] | IC50 [3] [µM] | IC50 (Hs-578T) [µM] | IC50 (RCK8) [µM] | IC50 (NCI-H446) [µM] | IC50 (CA46) [µM] | IC50 [6] [µM] | IC50 (HCC1599) [µM] | IC50 (HEK-293T) [µM] | IC50 (PSN1) [µM] | IC50 [7] [µM] | IC50 [8] [µM] | other results
C#CCCNC(=O)[C@H]1[C@@H]2[C@@]3(C)C(=O)C=C[C@@]2(OC3=O)[C@@H]2CC[C@]3(O)C[C@@]21CC3=C | – | – | – | – | – | – | – | – | – | – | – | – | – | inhibition [1]: Active; inhibition [2]: Active
C#CCCNC(=O)[C@H]1[C@H]2[C@@]3(C=C[C@H](O)[C@@]2(C)C(=O)O3)[C@@H]2CC[C@]3(O)C[C@@]21CC3=C | – | – | – | – | – | – | – | – | – | – | – | – | – | inhibition [9]: inactive
C=C1C[C@]23C[C@@]1(O)CC[C@H]2[C@@]12C=C[C@H](O)[C@@](C)(C(=O)O1)[C@H]2[C@@H]3C(=O)O [GIBBERELLIN A3] | > 100 | > 10 | > 10 | > 10 | > 10 | > 10 | > 10 | > 10 | > 10 | > 10 | > 10 | > 10 | > 10 | LD50 [12]: 6300 mg/kg
COC(=O)[C@H]1c2c(C)cccc2[C@H]2CC[C@@]3(C)C[C@]21CC3=O | > 100 | > 10 | > 10 | > 10 | > 10 | > 10 | > 10 | > 10 | > 10 | > 10 | > 10 | > 10 | > 10 | –

Continued, in another order:

EC50 [4] [µM] | SMILES | IC50 (SUD4) [µM] | IC50 [3] [µM] | IC50 (Hs-578T) [µM] | IC50 (RCK8) [µM] | IC50 (NCI-H446) [µM] | IC50 (CA46) [µM] | IC50 [6] [µM] | IC50 (HCC1599) [µM] | IC50 (HEK-293T) [µM] | IC50 (PSN1) [µM] | IC50 [7] [µM] | IC50 [8] [µM] | other results
> 100 | C=C1C[C@]23C[C@@]1(O)CC[C@@H]2c1cccc(C)c1[C@@H]3C(=O)O | > 10 | > 10 | > 10 | > 10 | > 10 | > 10 | > 10 | > 10 | > 10 | > 10 | > 10 | > 10 | Kd (Transcription factor p65): 6.34 µM; Kd [5]: 0.076 µM
> 100 | C=C1C[C@]23C[C@@]1(O)CC[C@H]2[C@@]12C=C[C@H](O)[C@@](C)(C(=O)O1)[C@H]2[C@@H]3C(=O)OC | > 10 | > 10 | > 10 | > 10 | > 10 | > 10 | > 10 | > 10 | > 10 | > 10 | > 10 | > 10 | inhibition [10]: inactive; inhibition [11]: inactive
